This passage reports IC50 results from ChEMBL document CHEMBL1153919, “Pyrano[2,3-e]isoindol-2-ones, new angelicin heteroanalogues” (Bioorg Med Chem Lett, 2009).

Test [1] concerns LoVo. In words: Phototoxicity against human LoVo cells exposed to irradiation with 3.75 J/cm'2 UVA light prior to 72 hrs drug exposure by MTT assay. To be noted: light or radiation study. In kind it is functional, cell-based. A digest of the protocol: (§1)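 Phototoxicity panel: NCTC-2544 keratinocytes, LoVo adenocarcinoma, K562 and Jurkat leukemia cells. Cells with compound received UVA at 2.5 or 3.75 J/cm2. Cell growth was measured by MTT after 72 h of exposure. IC50 is the concentration inhibiting growth by 50%.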
Background: Formazan colour is commonly taken as a measure of viable cells.

The test system of test [2] is K562. In words: Phototoxicity against human K562 cells exposed to irradiation with 2.5 J/cm'2 UVA light prior to 72 hrs drug exposure by MTT assay. In kind it is functional, cell-based. The settings on record: K562, light or radiation study. Summed up: as §1
The nature of test [3]: Phototoxicity against human NCTC-2544 cells exposed to irradiation with 3.75 J/cm'2 UVA light prior to 72 hrs drug exposure by MTT assay. The class given is cell-based. To be noted: NCTC-2544, light or radiation study. A digest of the protocol:
as §1

Test [4] has as its system K562. In words: Cytotoxicity against human K562 cells after 72 hrs by MTT assay. In kind it is functional, cell-based. To be noted: K562, 72 h.
Test [5] relates to LoVo. As to the kind of experiment: Phototoxicity against human LoVo cells exposed to irradiation with 2.5 J/cm'2 UVA light prior to 72 hrs drug exposure by MTT assay. In kind it is functional, cell-based. The settings on record: light or radiation study. Summed up:
as §1

Test [6] has as its system Jurkat. As to the kind of experiment: Cytotoxicity against human Jurkat cells after 72 hrs by MTT assay. The class given is functional, cell-based.
The test system of test [7] is Jurkat. As to the kind of experiment: Phototoxicity against human Jurkat cells exposed to irradiation with 2.5 J/cm'2 UVA light prior to 72 hrs drug exposure by MTT assay. In kind it is functional, cell-based. To be noted: light or radiation study. Summed up: as §1
For test [8], the system named is K562. In words: Phototoxicity against human K562 cells exposed to irradiation with 3.75 J/cm'2 UVA light prior to 72 hrs drug exposure by MTT assay. In kind it is functional, cell-based. The settings on record: K562, light or radiation study. Summed up:
as §1

For test [9], the system named is LoVo. As to the kind of experiment: Cytotoxicity against human LoVo cells after 72 hrs by MTT assay. The class given is functional, cell-based.
Test [10] is described as follows: Phototoxicity against human NCTC-2544 cells exposed to irradiation with 2.5 J/cm'2 UVA light prior to 72 hrs drug exposure by MTT assay. The class given is cell-based. To be noted: NCTC-2544, light or radiation study. Summed up: as §1
Test [11] has as its system Jurkat. As to the kind of experiment: Phototoxicity against human Jurkat cells exposed to irradiation with 3.75 J/cm'2 UVA light prior to 72 hrs drug exposure by MTT assay. The class given is functional, cell-based. To be noted: light or radiation study. A digest of the protocol: as §1
A short description of test [12]: Cytotoxicity against human NCTC-2544 cells after 72 hrs by MTT assay. To be noted: NCTC-2544, 72 h. In kind it is cell-based.

pIC50: −log10 of the molar value.

As to `CCOC(=O)c1cc2c(oc1=O)-c1cn(C)cc1CC2`, the pIC50 (in the test with LoVo [1]; in the test with K562 [2]; in test [3]; in the test on K562 [4]; in the test with LoVo [5]; in the test with Jurkat [6]) was under 4.70 throughout. In addition, the pIC50 (in the test with Jurkat [7]; with K562 [8]; with LoVo [9]; in [10]; in the test with Jurkat [11]; in test [12]) was under 4.70 in each case.
For the compound `CCOC(=O)c1cc2ccc3c(C(=O)OCC)n(C)c(C)c3c2oc1=O`, the pIC50 was 5.17 with LoVo [1]; under 4.70 in the test on K562 [2]; under 4.70 in [3]; under 4.70 with K562 [4]; 4.79 in the test on LoVo [5]; under 4.70 in the test on Jurkat [6]. Also, the pIC50 (with Jurkat [7]; in the test with K562 [8]; with LoVo [9]; in test [10]; in the test with Jurkat [11]; in test [12]) was under 4.70 throughout.
On to `CCOC(=O)c1[nH]c(C)c2c1CCc1cc(C(=O)OCC)c(=O)oc1-2`, for which the negative logarithm of the IC50 (pIC50) (in the test on LoVo [1]; with K562 [2]; in test [3]; in the test with K562 [4]; with LoVo [5]; in the test with Jurkat [6]) was under 4.70 throughout. The pIC50 (in the test on Jurkat [7]; in the test with K562 [8]; in the test on LoVo [9]; in test [10]; with Jurkat [11]; in test [12]) was under 4.70 throughout.
As to `CCOC(=O)c1cc2c(oc1=O)-c1c(c(C(=O)OCC)n(C)c1C)CC2`, the negative logarithm of the IC50 (pIC50) in the test on LoVo [1] is 4.95; in the test with K562 [2], 4.86; in [3] it was under 4.70; in the test on K562 [4] it was under 4.70; in the test on LoVo [5], under 4.70; in the test with Jurkat [6], under 4.70. Besides, the negative-log IC50 (pIC50) in the test on Jurkat [7] is 4.81; with K562 [8], 4.88; with LoVo [9], under 4.70; in [10], under 4.70; in the test with Jurkat [11], 4.82; in test [12], under 4.70.
As to `CCOC(=O)c1cc2c(oc1=O)-c1c(c(C(=O)OCC)n(Cc3ccc(C)cc3)c1C)CC2`, the pIC50 with LoVo [1] is 4.82; with K562 [2], 4.87; in [3], 4.77; with K562 [4], under 4.70; with LoVo [5], under 4.70; in the test on Jurkat [6], under 4.70. For the same compound, the pIC50 with Jurkat [7] was 4.79; in the test on K562 [8], 5.03; with LoVo [9], under 4.70; in [10], under 4.70; with Jurkat [11] it was 4.89; in [12], under 4.70.
For `CCOC(=O)c1c2c(c(C)n1Cc1ccc(C)cc1)-c1oc(=O)c(C(=O)OC)cc1CC2`, the negative logarithm of the IC50 (pIC50) (in the test on LoVo [1]; with K562 [2]; in [3]; in the test with K562 [4]; with LoVo [5]; with Jurkat [6]) was under 4.70 each time. Besides, the negative-log IC50 (pIC50) is under 4.70 in the test on Jurkat [7]; 4.78 with K562 [8]; under 4.70 with LoVo [9]; under 4.70 in test [10]; 4.75 in the test on Jurkat [11]; under 4.70 in [12].
In the case of `COc1c2occc2cc2ccc(=O)oc12` [METHOXSALEN], the pIC50 is under 4.70 in the test with K562 [4]; under 4.70 in the test with Jurkat [6]; under 4.70 with LoVo [9]; 5.26 in test [10]; under 4.70 in test [12].
In the case of `O=c1ccc2ccc3occc3c2o1` [ANGELICIN], the pIC50 was under 4.70 with K562 [4]; under 4.70 in the test on Jurkat [6]; under 4.70 in the test on LoVo [9]; 5.38 in test [10]; under 4.70 in [12].

As usually defined, the pIC50 is −log10 of the IC50, conventionally taken in molar units. A low value points to a high IC50.
